5HT1a antag = 5-HT1a (human) receptor antagonism | CHO 5-HT1a Ga15 NFAT-bla reporter, antagonist mode | inhibition, % at 10 µM | 0.68% of 62,000 active | P08908;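 active = inhibition above the mean of all tested compounds plus 3 SD, cut at about 43% in these data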;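 note: receptor stimulated by 5-CT agonist at 100 nM near EC80; beta-lactamase reporter measured by ratiometric fluorescence of a cleavable substrate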
S1P1 ag pot = S1P1 (human) agonism or agonism potentiation. 0.57% of 56,000 active. S1P1 CRE-bla cells, forskolin, beta-lactamase FRET, potentiator mode; S1P1 agonist co-added at EC20, 2 nM; 100% = saturating reference agonist, 0% = basal. activation, % at 9.5 µM. P21453;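 active = activation above a cutoff set at the mean activation of all tested compounds plus 3 SD, cut at about 54% in these data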;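 note: forskolin at 4 µM as EC80 and the EC20 agonist is SEW2871; 100% = SEW2871 at its EC100 plus forskolin at EC80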
S1P3 agonist = S1P3 (human) receptor agonism; Q99500; S1P3 NFAT-BLA reporter cells, FRET ratio; relative to 1 µM S1P, basal subtracted; activation, % at 4.5 µM; 0.1% of 60,000 active; AID 373;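 active = activation above the screen-wide mean plus 3 SD, cut at about 4.5% in these data, passing the limit was not always enough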
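Benchmarks: high control 1 µM S1P / System: stable CHO line with human S1P3, Gα16, NFAT-BLA reporter / Dosing: single compound concentration, 4.5 µM final / Timing: 4 h compound at 37 °C, 2 h substrate at RT / Measured by: FRET β-lactamase substrate fluorescence, excitation 405 nm, 460/535 nm emission ratio, background-subtracted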
5HT1a ag = activates the human 5-HT1a serotonin receptor. P08908. CHO 5-HT1a Ga15 NFAT-bla reporter, FRET ratio; 0% basal, 100% maximal reference agonist. activation, % at 10 µM. 0.56% of 65,000 active. AID 567;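 active = activation above the screen-wide mean activation plus 3 SD, cut at about 19% in these data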;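 note: 0% = DMSO wells and 100% = 5-CT at EC100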
HTR1E antagonist = blocks the human 5-HT1E serotonin receptor; P28566; CHO 5-HT1E Ga15 NFAT-bla reporter, FRET, antagonist; inhibition, % at 6 µM; 0.99% of 65,000 active; AID 571;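 active = inhibition above a set limit, the mean inhibition across every tested compound plus 3 SD, cut at about 29% in these data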;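 note: signal is the 460 over 535 nm emission ratio of beta-lactamase substrate; 0% = agonist plus DMSO wells and 100% = wells without agonist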
Target sequence (P28566 whole entry, looked up): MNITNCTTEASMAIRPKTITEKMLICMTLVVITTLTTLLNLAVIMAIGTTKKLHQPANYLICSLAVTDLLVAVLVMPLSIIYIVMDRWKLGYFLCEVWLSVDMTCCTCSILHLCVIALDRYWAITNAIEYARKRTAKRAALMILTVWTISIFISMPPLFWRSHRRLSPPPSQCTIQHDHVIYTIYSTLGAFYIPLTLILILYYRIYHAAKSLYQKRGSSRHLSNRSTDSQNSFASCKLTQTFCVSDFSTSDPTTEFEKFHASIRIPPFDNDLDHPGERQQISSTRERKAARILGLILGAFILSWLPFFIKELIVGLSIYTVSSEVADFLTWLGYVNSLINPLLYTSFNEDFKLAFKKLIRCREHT
HTR1E agonist = 5-HT1E (human) receptor agonism | P28566 | CHO 5-HT1E Ga15 NFAT-bla reporter, FRET; 0% DMSO wells, 100% control agonist wells | activation, % at 6 µM | 0.69% of 65,000 active | AID 574;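 active = activation above a set limit, the screen-wide mean activation plus 3 SD, cut at about 8.5% in these data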;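 note: 100% = positive control agonist at 1 µM giving full maximal response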
Active calls of the source: *; · = no result shown. The list is not random: actives were taken first. Their share in the collection is about 3%.

SMILES	5HT1a antag	S1P1 ag pot	S1P3 agonist	5HT1a ag	HTR1E antagonist	HTR1E agonist
CC1=CC(C)(C)Nc2ccc(OC(=O)c3cccnc3)cc21	26	64*	0	17	30*	4
CCOC(=O)c1c(NC(=O)CSc2nc3cccnc3n2C)sc(C(C)=O)c1C	17	-30	0	0	43*	2
O=C(COc1ccc(Cl)cc1Cl)Nc1ccc(Cl)cn1	-8	-10	0	-1	-13	1
COc1ccc2sc(C)nc2c1NC(C)=O	1	-1	-1	0	-2	-1
NC(=O)c1cc2ccc(O)cc2oc1=NCc1ccccc1	-207	-153	3	86*	-22	26*
Cc1ccc(CNC(=O)c2cc3c(=O)n4cccc(C)c4nc3n(CC3CCCO3)c2=N)cc1 (configuration not stated)	-15	-36	1	3	-18	2
COc1ccccc1CNC(=O)c1nnc(Cc2ccc(Cl)cc2)o1	-7	5	-1	20*	-2	1
CCN(CC)c1nc(Nc2ccccc2)nc(Oc2ccc(=O)[nH]n2)n1	14	-15	-2	-4	22	0
O=C(CN1C(=O)CSC1=O)Nc1ccccc1N1CCOCC1	8	2	-1	-4	8	10*
Cc1ccc(C2CC(=O)NC(SCc3ccccc3)=C2C#N)o1 (configuration not stated)	2	7	-1	35*	2	0
CC(C)(C)NC(=O)C(c1ccco1)N(C(=O)Cn1nnc(-c2ccc(F)cc2)n1)c1ccccc1F (configuration not stated)	1	0	-1	3	0	1
COc1ccc(CNC(=O)CSc2nnc(C)s2)cc1	2	2	0	-2	3	0
COc1ccc(OC)c(CNc2nc3ccccc3n2CCN2CCCCC2)c1	29	3	-2	-1	-1	0
N#Cc1c(-c2cccs2)cc(-c2cccnc2)nc1N	6	-16	-1	3	44*	1
CC(C)Oc1ccc(N2CC(C(=O)Nc3ccc4c(c3)OCO4)CC2=O)cc1 (configuration not stated)	-8	-8	0	0	-9	1
COc1cc(OC)nc(NC(=O)COC(=O)C2CCCCC2)n1	-1	4	-1	91*	-1	1
Cc1ncc(CO)c2c1OC(C)(C)OC2	2	-14	-1	27*	4	-1
Cc1ccc(O)c(-c2cc(-c3ccccc3C)[nH]n2)c1	44*	·	0	-1	-1	2
CCOC(=O)c1nn(-c2ccccc2)c(C#N)c1NC(=O)c1nn(CC)cc1Br	17	-44	-1	2	54*	0
C=CCSc1nc(N)c2c(C)c(C)sc2n1	-5	-31	-1	49*	4	0
COc1cccc(OC)c1OCCCCN1CCCC1	-10	-2	0	-2	-1	1
O=c1nc(C(F)(F)F)nc2ccccn12	9	·	-2	21*	-4	-1
CCOC(=O)CSc1n[nH]c(-c2ccco2)n1	9	-25	-1	-3	13	0
CC(=O)Nc1ccc(S(=O)(=O)N(C)S(=O)(=O)c2ccc(F)cc2)cc1	-12	-54	0	-5	-1	1
CCCCn1c(NC(=O)c2ccccc2)c(C#N)c2nc3ccccc3nc21	-6	-154	2	10	26	8
SMILES	5HT1a antag	S1P1 ag pot	S1P3 agonist	5HT1a ag	HTR1E antagonist	HTR1E agonist
COc1ccccc1N1CCN(Cc2cccc(OC)c2OC)CC1	40	-12	-2	-2	0	3
Cc1cccc(Nc2nc(-c3ccccn3)cs2)n1	45*	51	-1	-1	36*	0
Cc1ccc(S(=O)(=O)Nc2cccc3ncccc23)s1	64*	53	0	-3	81*	1
COc1ccc(N2CCN(CCNC(=O)CCCn3c(=O)[nH]c4cc(Cl)ccc4c3=O)CC2)cc1	-10	·	·	0	1	0
COc1ccc(/C(O)=C2\C(=O)C(=O)N(CCCN(C)C)C2c2ccccc2F)cc1Cl (configuration not stated)	-20	-10	0	1	-11	1
CC(C)CC(c1nnnn1CC1CCCO1)N1CCN(c2nc3ccccc3s2)CC1 (configuration not stated)	3	-19	0	-5	-10	0
O=c1[nH]c2c(s1)C(c1ccco1)C1C3CCC(C3)C1S2 (configuration not stated)	12	·	·	0	5	0
CC(C)Oc1ccccc1C1CC(=O)Nc2cc3c(cc21)OCCO3 (configuration not stated)	50*	-24	-2	-5	63*	-1
COc1ccc(N(CC(=O)NC2CCCC2)C(=O)Cn2nnc(-c3ccc(C)cc3)n2)cc1OC	6	6	-1	-1	6	54*
COc1ccc(-n2c(Cc3cccn3C)nnc2SCC(=O)Nc2ccc(C(C)=O)cc2)cc1	1	-39	0	0	-7	0
CCCOC(=O)CSc1nnc(-c2ccccc2Cl)o1	-12	-18	0	-1	-3	1
CCOc1ccccc1N1CCN(Cc2ccc(OC)c(OC)c2OC)CC1	80*	9	-1	-3	3	17*
O=C(Nc1cn(-c2ccccc2)nc1-c1cccs1)c1ccco1	26	21	-1	-2	4	1
Cc1ccc(SC/C(O)=C(\C#N)c2nc3ccccc3n2C)cc1	-29	-17	-1	0	-10	0
O=C(NCc1ccco1)c1ccccc1Nc1ccc(F)cc1	40	·	·	-3	29*	-2
CC12CCC(C(=O)NCCCn3ccnc3)(OC1=O)C2(C)C (configuration not stated)	-8	·	0	-2	5	0
CCN(CC)c1ccc2c(C)c(CN3CCOCC3)c(=O)oc2c1	-43	-65	2	23*	-16	6
COc1ccc(Cl)cc1NC(=O)CSc1nnc(-c2ccncc2)n1CC1CCCO1 (configuration not stated)	3	-11	0	1	-2	0
COc1ccc(C(c2nnnn2Cc2ccccc2)N2CCN(c3ccccc3)CC2)cc1 (configuration not stated)	36	-4	-1	1	3	0
Cn1c2ccccc2c2nnc(SCN3C(=O)c4ccccc4C3=O)nc21	-8	-33	-1	1	6	-1
CC(=O)c1cc2c(cc1NC(=O)c1cc(C)nn1-c1ccccc1)OCO2	17	-6	-1	24*	9	1
CCCOC(=O)c1ccc(OCC(O)Cn2c(C)nc3ccccc32)cc1 (configuration not stated)	1	95*	-1	2	-1	2

Bioassay records from PubChem BioAssay.
